Broadly, the IC50 is the concentration that inhibits the measured activity by half. A lower IC50 goes with higher potency.

Calls of active or inactive are those of the source. The calls are words filed in the database; no cut-off is given here.

These results are taken from ChEMBL document CHEMBL3400013, “Synthesis and biological activity evaluation of hydrazone derivatives based on a Tröger's base skeleton” (Bioorg Med Chem, 2015).

Data set [1] concerns CCRF-CEM. Kind of data set: Induction of apoptosis in human CCRF-CEM cells assessed as inhibition of RNA synthesis after 24 hrs by propidium iodide/BrU staining by flow cytometry. It is filed as functional, cell-based.
The subject of data set [2] is Escherichia coli. In words: Antimicrobial activity against multidrug-resistant Escherichia coli C/16702 up to 200 uM after 24 to 48 hrs by broth microdilution method. Type of data set: functional, organism-based.
A short description of data set [3]: Metal chelating activity of the compound assessed as formation of Mn2+ complex by UV-vis spectrometry. Type of data set: physicochemical.
Data set [4] has as its system CCRF-CEM. In words: Cell cycle arrest in human CCRF-CEM cells assessed as accumulation at G2/M phase at IC50 after 24 hrs by propidium iodide staining-based flow cytometry. It is filed as functional. A digest of the protocol:
(§1)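 Cells were then fixed in 70% ethanol, washed in hypotonic citrate buffer, treated with RNase (50 µg/mL) and stained with propidium iodide. Flow cytometry used a 488 nm laser. Apoptosis was scored as the percentage of particles with propidium content below G0/G1.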
For orientation: Flow cytometry measures light scatter and fluorescence of single cells or particles in a stream.

The subject of data set [5] is CCRF-CEM. Kind of data set: Cell cycle arrest in human CCRF-CEM cells assessed as accumulation at G0/G1 phase at IC50 after 24 hrs by propidium iodide staining-based flow cytometry. Type of data set: functional. Summed up: as §1
The subject of data set [6] is CCRF-CEM. In words: Induction of apoptosis in human CCRF-CEM cells assessed as apoptotic cells at IC50 after 24 hrs by propidium iodide staining-based flow cytometry. It is filed as functional. A digest of the protocol:
as §1

For data set [7], the system named is Candida albicans. Kind of data set: Antifungal activity against Candida albicans up to 200 uM after 24 to 48 hrs by broth microdilution method. It is filed as functional, organism-based. On the technique in general: Dilution methods test growth across graded concentrations, often in twofold steps.
Data set [8] deals with BJ. Kind of data set: Selectivity index, ratio of IC50 for human BJ cells to IC50 for human K562 cells. It is filed as functional.
Data set [9] deals with MRC5. Kind of data set: Cytostatic activity against human MRC5 cells after 72 hrs by MTT assay. It is filed as ADME, cell-based. The conditions noted are these: MRC5, 72 h. A digest of the protocol: (§2)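 Cells were seeded at 25,000–30,000 per well and pre-incubated for 24 h at 37°C in 5% CO2. Four-fold compound dilutions were added in duplicate and incubated for 72 h. MTT was added for 1–4 h, and formazan was dissolved in 10% aq SDS (pH 5.5) overnight at 37°C. OD was read at 540 nm. IC50 came from dose-response curves, mean ± SD of eight independent experiments.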
Background: Tetrazolium assays rely on reduction of a dye to a coloured formazan, in cell work by metabolically active cells.

For data set [10], the system named is Pseudomonas aeruginosa. Kind of data set: Antimicrobial activity against Pseudomonas aeruginosa CCM 395 up to 200 uM after 24 to 48 hrs by broth microdilution method. Type of data set: functional, organism-based.
For data set [11], the system named is CCRF-CEM. Kind of data set: Cell cycle arrest in human CCRF-CEM cells assessed as accumulation at S phase at IC50 after 24 hrs by propidium iodide staining-based flow cytometry. Type of data set: functional. A digest of the protocol: as §1
Data set [12] concerns Pseudomonas aeruginosa. Kind of data set: Antimicrobial activity against multidrug-resistant Pseudomonas aeruginosa A/16575 up to 200 uM after 24 to 48 hrs by broth microdilution method. Type of data set: functional, organism-based.
The test system of data set [13] is BJ. In words: Selectivity index, ratio of IC50 for human BJ cells to IC50 for human CEM-DNR cells. Type of data set: functional.
Data set [14] can be described thus: Cytostatic activity against human CEM-DNR cells after 72 hrs by MTT assay. Type of data set: functional, cell-based. A digest of the protocol:
as §2

For data set [15], the system named is Enterococcus faecalis. In words: Antimicrobial activity against Enterococcus faecalis CCM 4224 up to 200 uM after 24 to 48 hrs by broth microdilution method. Type of data set: functional, organism-based.
In data set [16] the test system is CCRF-CEM. In words: Cell cycle arrest in human CCRF-CEM cells assessed as accumulation at G2/M phase at 5 times IC50 after 24 hrs by propidium iodide staining-based flow cytometry. Type of data set: functional. Summed up: as §1
Data set [17] is described as follows: Metal chelating activity of the compound assessed as formation of Cr3+ complex by UV-vis spectrometry. Type of data set: physicochemical.
Data set [18] in a line: Cytostatic activity against human p53-/- HCT116 cells after 72 hrs by MTT assay. To be noted: HCT-116, 72 h. It is filed as functional, cell-based. A digest of the protocol:
as §2

Data set [19] has as its system Nucleic Acid. Kind of data set: Binding affinity to DNA (unknown origin) assessed as DNA intercalation by UV-visible spectrophotometry in presence of Co2+. Type of data set: nucleic-acid assay.
Data set [20] has as its system Staphylococcus haemolyticus. In words: Antimicrobial activity against methicillin-resistant Staphylococcus haemolyticus A1/16568 up to 200 uM after 24 to 48 hrs by broth microdilution method. Type of data set: functional, organism-based.
The test system of data set [21] is Nucleic Acid. Kind of data set: Binding affinity to DNA (unknown origin) assessed as DNA intercalation by UV-visible spectrophotometry in presence of Fe3+. Type of data set: nucleic-acid assay.

Regarding `O=C(N/N=C/c1cc(F)ccc1O)c1ccc2c3c(ccc2c1)N1Cc2c(ccc4cc(C(=O)N/N=C/c5cc(F)ccc5O)ccc24)N(C3)C1`, the inhibition result in data set [1] is “Dose-dependent effect”. Besides, the result in [2], in data set [7], in data set [10], in data set [12], in [15] and in [20] was inactive. Moreover, the Activity entry is recorded as “Not Active” in data set [3]; 13.05% in data set [4]; 31.5% in data set [5]; 40.42% in data set [6]; 55.45% in [11]; 16.49% in [16]. The Activity result in data set [17] is reported as “Not Active”. Besides, the “Ratio IC50” value in data set [8] is 18.1; in data set [13], 9.8. Moreover, the results for the 50% inhibitory concentration (IC50) in [9], in [14] and in data set [18] were 29 µM, 4.25 µM and 0.81 µM, respectively. Also, the outcome in data set [19] and in data set [21] was Active.

Consider `COC(=O)c1ccc(O)c(/C=N/NC(=O)c2ccc3c4c(ccc3c2)N2Cc3c(ccc5cc(C(=O)N/N=C/c6cc(C(=O)OC)ccc6O)ccc35)N(C4)C2)c1`, for which the outcome in data set [2], in data set [7], in data set [10], in data set [12], in data set [15] and in data set [20] was inactive. In addition, the Activity entry in data set [3] was “Not Active”; in data set [4], 12.83%; in data set [5], 48.63%; in [6] it was 12.85%; in data set [11], 38.54%; in [16] it was 13.26%. In addition, the Activity entry in [17] is reported as “Not Active”. Further, the entries for the “Ratio IC50” value in data set [8] and in data set [13] were 9.4 and 3.2, respectively. In addition, the IC50 in data set [9] stood at 95.4 µM; in [14] it was 28.2 µM; in [18] it was 9.47 µM. In addition, the outcome in [19] and in data set [21] was Active.

Take `O=C(NN=C(c1ccccn1)c1ccccn1)c1ccc2c3c(ccc2c1)N1Cc2c(ccc4cc(C(=O)NN=C(c5ccccn5)c5ccccn5)ccc24)N(C3)C1`: the result in data set [2], in data set [7], in data set [10], in [12], in [15] and in [20] was inactive. Besides, the Activity entry in data set [3] is given as “Not Active”; in data set [4] it was 10.49%; in data set [5], 28.27%; in [6] it was 12.04%; in data set [11], 61.24%; in [16], 28.23%. For the same molecule, the Activity entry in data set [17] is “Not Active”. The “Ratio IC50” value worked out at 2.4 in data set [8] and 0.7 in [13]. Moreover, the IC50 turned out to be 1.03 µM in data set [9], 2.08 µM in data set [14] and 0.78 µM in data set [18]. For the same molecule, the outcome in data set [19] and in data set [21] was Active.

`O=C(N/N=C/c1cc(O)ccc1O)c1ccc2c3c(ccc2c1)N1Cc2c(ccc4cc(C(=O)N/N=C/c5cc(O)ccc5O)ccc24)N(C3)C1`: the result in [2], in [7], in data set [10], in data set [12], in data set [15] and in [20] was inactive. Moreover, the Activity result is reported as “Not Active” in data set [3]; 17.9% in [4]; 37.38% in [5]; 3.99% in [6]; 44.72% in [11]; 20.46% in [16]. In addition, the Activity entry in [17] was “Not Active”. The “Ratio IC50” value in [8] was determined as 8; in data set [13] it was 1.4. Besides, the concentration for half-maximal inhibition (IC50) in [9] was 0.55 µM; in [14], 2.59 µM; in data set [18] it was 0.12 µM. Moreover, the outcome in data set [19] and in data set [21] was Active.

For `COc1ccc(O)c(/C=N/NC(=O)c2ccc3c4c(ccc3c2)N2Cc3c(ccc5cc(C(=O)N/N=C/c6cc(OC)ccc6O)ccc35)N(C4)C2)c1`, the outcome in data set [2], in data set [7], in data set [10], in data set [12], in data set [15] and in [20] was inactive. Further, the Activity entry in data set [3] was “Not Active”; in [4] it was 15.97%; in data set [5] it was 30%; in data set [6], 12.97%; in data set [11], 54.03%; in [16], 12.4%. Besides, the Activity result in [17] is recorded as “Not Active”. Further, the “Ratio IC50” value in [8] was 357.2; in data set [13], 13.3. For the same molecule, the IC50 in [9] amounted to 0.11 µM; in [14], 2.14 µM; in [18], 0.06 µM. The result in data set [19] and in [21] was Active.

Take `O=C(N/N=C/c1ccccc1O)c1ccc2c3c(ccc2c1)N1Cc2c(ccc4cc(C(=O)N/N=C/c5ccccc5O)ccc24)N(C3)C1`: the result in data set [2], in data set [7], in data set [10], in data set [12], in [15] and in [20] was inactive. The Activity result is reported as “Not Active” in data set [3]; 19.09% in data set [4]; 30.6% in data set [5]; 18.07% in [6]; 50.31% in [11]; 18.92% in data set [16]. For the same molecule, the Activity result in data set [17] was “Not Active”. Besides, the “Ratio IC50” value was found to be 0.6 in data set [8] and 0.1 in data set [13]. Further, the 50% inhibitory concentration (IC50) in data set [9] was determined as 0.39 µM; in data set [14], 4.25 µM; in data set [18], 0.19 µM. Moreover, the outcome in data set [19] and in data set [21] was Active.

For the molecule `Cc1ccc(O)c(/C=N/NC(=O)c2ccc3c4c(ccc3c2)N2Cc3c(ccc5cc(C(=O)N/N=C/c6cc(C)ccc6O)ccc35)N(C4)C2)c1`, the result in data set [2], in data set [7], in data set [10], in data set [12], in data set [15] and in data set [20] was inactive. The Activity entry in [3] is recorded as “Not Active”; in data set [4], 14.65%; in data set [5], 40.52%; in data set [6], 14.09%; in data set [11] it was 44.83%; in data set [16], 14.79%. In addition, the Activity entry in data set [17] is on record as “Not Active”. The “Ratio IC50” value in data set [8] is 0.5; in [13], 0.1. Also, the values for the IC50 in data set [9], in [14] and in data set [18] were 0.27 µM, 5.36 µM and 0.45 µM, respectively. Besides, the result in data set [19] and in [21] was Active.
